The full list was thinned out, with hits kept by preference.
CHOP inh – blocks CHOP induction under ER stress; CHO-K1 CHOP-promoter luciferase, tunicamycin-induced, 15-18 h; AID 2732; inhibition, % at 10 µM; actives 3.8% (n = 220,000);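 active = compounds that reduced the stress-induced luciferase reporter signal by more than about 70% of percent inhibition, limit read from the data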;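 also: 0% = tunicamycin plus vehicle and 100% = wells without tunicamycin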
UPR XBP1 act – activators of adaptive arm of unfolded protein response (XBP1); CHO-XBP1 luciferase reporter, IRE1-XBP1 UPR activation, luminescence; percent of tunicamycin response, DMSO as zero; activation, % at 20 µM; actives 0.33% (n = 330,000); AID 463104;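 active = versus positive control, 20 µM dose yields 30% or more activation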;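 also: 100% = tunicamycin at 10 µg/mL and 0% = DMSO only wells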
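assay system = CHO-XBP1 luciferase reporter cells | amount = 1000 cells/well | buffer or medium = F12 plus 10% FBS | compound dosing = single point, 20 µM final compound, 1% DMSO | incubation = 16-18 h cell attachment at 37 °C, then 6 h compound exposure | detection = Steady-Glo luminescence read | controls = tunicamycin 10 µg/mL and vehicle-only wells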
UPR CHOP act – apoptotic UPR (CHOP) activation; CHO-CHOP luciferase reporter, luminescence; percent of tunicamycin response over DMSO baseline; actives 0.34% (n = 330,000); activation, % at 10 µM; AID 449763;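 active = at 10 µM dose, activation of 40% or more, normalized to positive control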;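 also: 100% = tunicamycin at 10 µg/mL and 0% = DMSO alone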
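Material: CHO-CHOP cells, stable luciferase reporter of PERK-eIF2a-CHOP signalling; quantity: 500 reporter cells seeded per well; buffer or medium: F12 medium containing 10% fetal bovine serum; compound: one dose, 10 µM in 0.5% DMSO; incubation: 6 h compound treatment, 37 °C; measured by: Steady-Glo luciferase luminescence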
A1 inh – inhibitors of the anti-apoptotic protein A1, read as caspase activation; MEF A1-2A-BIM cells, Caspase-Glo 3/7 luminescence, 3 h; percent of clofoctol response, vehicle zero; caspase activation, % (concentration not given with the values); actives 0.066% (n = 330,000); AID 2462;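 active = over half of replicate activation scores above 10%, or exactly half above 10 with the replicate mean above 10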
* marks the source's active call; other numbers are inactive results; nt = not tested or not shown.

SMILES | CHOP inh | UPR XBP1 act | UPR CHOP act | A1 inh
O=C(NCCc1ccccc1)C(=O)N/N=C/c1ccc2c(c1)OCO2 | 95* | 6 | 0 | 0
COc1cccc(-n2c(C)nc3c(cnn3-c3ccc(Cl)cc3)c2=O)c1 | 53 | 5 | 3 | -1
O=C(N/N=C/c1cccc(F)c1)c1c(O)c2c([nH]c1=O)CCCC2 | 82* | -6 | 2 | -2
Cc1ccc(CCNC(=O)c2cc(-c3ccncc3)nc3ccc(S(=O)(=O)N4CCOCC4)cc23)cc1 | nt | -7 | -2 | 6.4*
CC(C)CC(=O)Nc1cc2nn(-c3ccccc3)nc2cc1Cl | 85* | 0 | 3 | -1
O=C(COC(=O)C1=COCCO1)Nc1ccccc1 | -10 | -4 | 2 | 0
Cc1nc2ccccc2c2oc(C(=O)NCC3COc4ccccc4O3)cc12 (stereo not given) | 73* | 0 | -1 | 0
O=C(CSc1ccccc1)Nc1ccc(-c2nc3ccccc3[nH]2)cc1 | 94* | 10 | 3 | 0
COc1cc(C(=O)Nc2cccc(-c3nc4cc(C)ccc4o3)c2)cc(OC)c1OC | 75* | 2 | 5 | 0
c1ccc(-c2noc(CN3CCN(c4ccccc4)CC3)n2)cc1 | 86* | -1 | 1 | 0
CC(=O)/C(=N\Nc1ccccc1)Sc1cccc2cccnc12 | 15 | 1 | 1 | 1
Cc1ccc2c(=O)n3c(nc2c1)C(Cc1ccc(O)cc1)NC(=O)c1ccc(Cl)cc1-3 (stereo not given) | nt | 6 | -1 | 0
O=C(COc1ccc(Cl)cc1)Nc1ccc(C(=O)NCc2cccnc2)cc1 | -4 | 0 | 1 | 0
CC(C)(C)Cc1nnc(NS(=O)(=O)c2ccc([N+](=O)[O-])cc2)s1 | nt | -6 | 0 | 0
Cn1nnnc1-c1cc(Br)ccc1NC(=O)c1ccccc1 | 76* | 0 | -1 | 1
CCc1c(C#N)c(SCCC(=O)Nc2ccc(C)cc2)nc2c1C(=O)CC(C)(C)C2 | 85* | -6 | -4 | 0
Cc1oc(-c2ccccc2F)nc1CS(=O)(=O)CC(=O)N1CCOCC1 | 29 | -5 | 2 | 1
CCN1CCN(C(=O)/C(=C/c2ccco2)NC(=O)c2ccccc2)CC1 | nt | 1 | 1 | 1
CCOC(=O)c1c(CN2CCN(c3ccccc3)CC2)oc2ccc(O)cc12 | 81* | -3 | 0 | 0
CCC(=O)N(Cc1ccco1)c1nc(-c2cc(OC)ccc2OC)cs1 | 75* | 5 | 0 | 1
COc1cc(C=C(c2nc3ccccc3s2)c2nc3ccccc3s2)ccc1O | 74* | 1 | 2 | -1
CCC(=O)N1CCN(c2cc(N3CCCC3)c(F)cc2[N+](=O)[O-])CC1 | nt | -1 | -1 | 1
Cc1oc2ccc(O)cc2c1C(=O)c1ccc(Cl)cc1 | 71* | 6 | 6 | 1
O=C(NC1CCCCC1)N1CCSC1=Nc1ccccc1 | 89* | -2 | -1 | 0
Cc1cc(C)cc(OCC(=O)NCC2CCCO2)c1 (stereo not given) | 73* | -8 | -8 | 1
SMILES | CHOP inh | UPR XBP1 act | UPR CHOP act | A1 inh
CCOc1ccc(OCc2ccc(C(=O)N3CCCC3)o2)cc1 | -47 | -3 | 2 | 0
O=S(=O)(c1ccccc1)N(CC(O)Cn1c2ccccc2c2ccccc21)c1ccccc1 (stereo not given) | 33 | 0 | 0 | 0
COc1cccc(-c2nc(CS(=O)(=O)CC(=O)Nc3cc(OC)ccc3OC)c(C)o2)c1 | nt | -3 | 2 | 1
COc1cc(NC(=O)c2csc(N)n2)cc(C(=O)Nc2cccc(C(F)(F)F)c2)c1 | 79* | 1 | 4 | 1
Cc1sc(NC(=O)CSc2nnnn2C2CCCC2)c(C#N)c1C | 43 | -4 | -2 | -1
CC1CCN(c2nnc(-c3ccccc3)c3ccccc23)CC1 | 12 | -2 | 1 | 0
FC(F)(F)c1cc(-c2ccco2)nc(NCc2cccnc2)n1 | 21 | -3 | -1 | 0
Cc1cc(C(=O)OC(C(=O)Nc2cccc(C(F)(F)F)c2)c2ccccc2)c(C)o1 (stereo not given) | 83* | -2 | 1 | 0
Cc1ccc2[nH]c(=O)c(CN(Cc3ccccc3)Cc3nnnn3C3CCCC3)cc2c1 | 76* | -2 | 4 | 0
O=C1NN(c2ccc(F)cc2)C(=O)/C1=C\c1cnn(-c2ccccc2)c1 | 70* | 20 | 7 | 1

Source: PubChem BioAssay (several laboratories)
